# Measured values reported in ChEMBL document CHEMBL1158465, “Novel small molecule bradykinin B2 receptor antagonists” (J Med Chem, 2009).
# Legend:
# [1] = target: T1, B2 bradykinin receptor (Cavia porcellus, UniProt O70526); assay: Displacement of [3H]bradykinin from guinea pig B2 receptor
# T1 sequence (O70526 whole entry): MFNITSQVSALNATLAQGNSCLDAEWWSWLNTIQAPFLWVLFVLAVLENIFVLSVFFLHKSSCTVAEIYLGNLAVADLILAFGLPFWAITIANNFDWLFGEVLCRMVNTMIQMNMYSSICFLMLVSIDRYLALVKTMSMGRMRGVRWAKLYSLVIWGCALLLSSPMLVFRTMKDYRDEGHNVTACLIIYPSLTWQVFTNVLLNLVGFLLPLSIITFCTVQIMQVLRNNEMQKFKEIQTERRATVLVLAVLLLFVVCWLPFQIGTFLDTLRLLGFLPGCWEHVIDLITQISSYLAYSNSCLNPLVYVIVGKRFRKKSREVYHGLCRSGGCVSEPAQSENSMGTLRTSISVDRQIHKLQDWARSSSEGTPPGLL
# [2] = target: T2, B2 bradykinin receptor (Homo sapiens, UniProt P30411); assay: Displacement of [3H]bradykinin from human recombinant B2 receptor expressed in HEK293 cells; type: cell-based
# T2 sequence (P30411 whole entry): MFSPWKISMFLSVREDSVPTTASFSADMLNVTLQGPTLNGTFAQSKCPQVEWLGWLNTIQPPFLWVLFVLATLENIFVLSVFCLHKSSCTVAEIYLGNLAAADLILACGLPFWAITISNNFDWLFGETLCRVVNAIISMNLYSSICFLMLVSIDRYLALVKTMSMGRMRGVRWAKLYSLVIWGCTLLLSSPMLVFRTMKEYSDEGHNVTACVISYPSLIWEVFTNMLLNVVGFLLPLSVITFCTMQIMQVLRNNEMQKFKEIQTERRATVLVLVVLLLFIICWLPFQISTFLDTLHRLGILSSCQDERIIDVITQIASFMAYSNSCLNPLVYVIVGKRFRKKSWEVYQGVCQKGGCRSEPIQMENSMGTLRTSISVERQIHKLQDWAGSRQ
# [3] = target: T2, B2 bradykinin receptor; assay: Antagonist activity at B2 receptor in human HF15 cells assessed as inhibition of bradykinin-induced calcium mobilization; type: functional, cell-based
# [4] = target: Cytochrome P450 2C19 (Homo sapiens, UniProt P33261); assay: Inhibition of human CYP2C19 by microtiter plate assay; type: ADME
# [5] = Metabolic stability in human liver microsomes at 1 uM by HPLC; type: ADME, Microsome; conditions: read-out: Stability
# Method in brief: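 Test compound was incubated with liver microsomes for 30 min. Stability is expressed as the percentage of parent compound remaining at the end of incubation.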
# [6] = target: Cytochrome P450 3A4 (Homo sapiens, UniProt P08684); assay: Inhibition of human CYP3A4 by microtiter plate assay; type: ADME
# [7] = target: T2, B2 bradykinin receptor; assay: Displacement of [3H]bradykinin from wild-type B2 receptor
# Method in brief: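 Specific binding of [³H]-BK to recombinant human B₂ receptor expressed in HEK293 cells. Displacement by test compound is reported as IC₅₀. Values are the numerical average of at least two experiments.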
# [8] = Displacement of [3H]bradykinin from B2 receptor N107A mutant
# [9] = Aqueous solubility of the compound; type: physicochemical; conditions: aqueous solution
# Cytochrome P450 3A4, sequence (P08684 whole entry): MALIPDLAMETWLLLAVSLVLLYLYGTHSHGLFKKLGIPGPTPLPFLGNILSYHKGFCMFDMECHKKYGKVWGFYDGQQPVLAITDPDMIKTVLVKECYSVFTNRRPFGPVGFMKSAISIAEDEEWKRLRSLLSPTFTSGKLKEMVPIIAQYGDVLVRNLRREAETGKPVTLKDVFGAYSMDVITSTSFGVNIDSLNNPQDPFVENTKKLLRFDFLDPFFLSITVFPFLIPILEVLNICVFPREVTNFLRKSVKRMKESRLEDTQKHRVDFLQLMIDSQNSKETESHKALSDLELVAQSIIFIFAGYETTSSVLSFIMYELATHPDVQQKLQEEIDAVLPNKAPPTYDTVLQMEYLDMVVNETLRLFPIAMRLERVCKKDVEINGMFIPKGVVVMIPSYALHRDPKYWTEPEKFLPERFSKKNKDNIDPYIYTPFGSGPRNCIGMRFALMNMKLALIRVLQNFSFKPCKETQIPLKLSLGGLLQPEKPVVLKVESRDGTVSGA
# Cytochrome P450 2C19, sequence (P33261 whole entry): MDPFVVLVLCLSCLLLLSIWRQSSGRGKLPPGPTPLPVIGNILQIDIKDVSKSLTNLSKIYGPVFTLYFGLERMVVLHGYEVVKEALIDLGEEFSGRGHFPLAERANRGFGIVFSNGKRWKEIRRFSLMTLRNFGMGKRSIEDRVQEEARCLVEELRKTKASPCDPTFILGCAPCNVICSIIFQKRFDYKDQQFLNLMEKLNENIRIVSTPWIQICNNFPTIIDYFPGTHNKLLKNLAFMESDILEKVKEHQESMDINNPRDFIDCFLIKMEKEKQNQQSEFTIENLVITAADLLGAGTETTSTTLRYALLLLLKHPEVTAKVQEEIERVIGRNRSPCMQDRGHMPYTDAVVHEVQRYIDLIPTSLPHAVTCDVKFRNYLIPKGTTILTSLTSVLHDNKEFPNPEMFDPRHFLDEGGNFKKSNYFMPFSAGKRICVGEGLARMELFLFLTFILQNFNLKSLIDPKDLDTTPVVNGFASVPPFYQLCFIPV
structure (smiles),measurement,setting,value
Cc1ccc2cccc(OCc3c(Cl)ccc(N(C)C(=O)CNC(=O)/C=C/c4ccc(C(F)(F)F)cc4)c3C#N)c2n1,IC50,[1],0.3 nM
Cc1cc(-c2conc2C)c2cccc(OCc3c(Cl)cncc3Cl)c2n1,IC50,[2],430 nM
same,IC50,[3],3800 nM
Cc1cc(C)c2cccc(OCc3c(Cl)ccc(S(=O)(=O)N4CCC[C@H]4C(=O)CCCNC(=O)c4ccc(C(=N)N)cc4)c3Cl)c2n1,IC50,[2],0.67 nM
Cc1cc(-n2ccnc2C)c2cccc(OCc3c(Cl)cncc3Cl)c2n1,IC50,[2],200 nM
same,IC50,[3],1300 nM
Cc1cc(-c2ncsc2Cl)c2cccc(OCc3c(C)ccnc3Cn3cccc(C(F)(F)F)c3=O)c2n1,IC50,[4],300 nM
same,remaining at 1 µM,[5],34%
same,IC50,[6],300 nM
same,IC50,[2],10 nM
same,IC50,[3],1.3 nM
Cc1cc(-c2csnc2C)c2cccc(OCc3c(Cl)cncc3Cl)c2n1,IC50,[2],200 nM
same,IC50,[3],330 nM
Cc1cc(-c2cncs2)c2cccc(OCc3c(Cl)cncc3Cl)c2n1,IC50,[2],135 nM
same,IC50,[3],420 nM
Cc1cc(-c2cscn2)c2cccc(OCc3c(Cl)cncc3Cl)c2n1,IC50,[2],80 nM
same,IC50,[3],300 nM
Cc1cc(-c2ccnn2C)c2cccc(OCc3c(Cl)cncc3CNC(=O)C(C)C)c2n1,IC50,[2],7.8 nM
same,IC50,[3],2.3 nM
Cc1cc(-c2ocnc2C)c2cccc(OCc3c(Cl)cncc3Cl)c2n1,IC50,[2],6050 nM
same,IC50,[3],> 5000 nM
Cc1cc(-c2cc[nH]n2)c2cccc(OCc3c(Cl)cncc3Cl)c2n1,IC50,[2],310 nM
same,IC50,[3],350 nM
Cc1ccc2cccc(OCc3c(Cl)cncc3Cl)c2n1,IC50,[2],5300 nM
Cc1cc(-c2ccnn2C)c2cccc(OCc3ccncc3Cl)c2n1,IC50,[2],517 nM
same,IC50,[3],1600 nM
Cc1cc(-c2ccnn2C)c2cccc(OCc3c(Cl)cncc3Sc3nccs3)c2n1,IC50,[7],470 nM
same,IC50,[8],2300 nM
same,IC50,[2],50 nM
same,IC50,[3],29 nM
Cc1cc(-c2ccnn2C)c2cccc(OCc3c(Cl)cncc3Sc3nccn3C)c2n1,IC50,[2],18 nM
same,IC50,[3],43 nM
Cc1cc(-c2ccnn2C)c2cccc(OCc3c(Cl)cncc3COC(=O)N(C)C)c2n1,IC50,[2],8.3 nM
same,IC50,[3],12 nM
Cc1ccc2cccc(OCc3c(Cl)cccc3Cl)c2n1,solubility,[9],< 1 µM
Cc1cc(-c2ccnn2C)c2cccc(OCc3c(Cl)cncc3CNS(C)(=O)=O)c2n1,IC50,[2],14 nM
same,IC50,[3],110 nM
Cc1cc(-c2ccnn2C)c2cccc(OCc3c(Cl)cncc3CCC(=O)N(C)C)c2n1,IC50,[2],36 nM
same,IC50,[3],73 nM
CC(=O)NCc1cncc(Cl)c1COc1cccc2c(-c3ccnn3C)cc(C)nc12,IC50,[2],12 nM
same,IC50,[3],24 nM
Cc1cc(-c2scnc2Cl)c2cccc(OCc3c(Cl)cncc3Cl)c2n1,IC50,[2],980 nM
same,IC50,[3],2500 nM
Cc1cc(-c2ccnn2C)c2cccc(OCc3c(Cl)cncc3OCC(=O)N(C)C)c2n1,IC50,[2],6.5 nM
same,IC50,[3],91 nM
Cc1cc(-n2ccnc2)c2cccc(OCc3c(Cl)cncc3Cl)c2n1,solubility,[9],> 50 µM
same,IC50,[2],580 nM
same,IC50,[3],2500 nM
Cc1cc(-c2ccnn2C)c2cccc(OCc3c(Cl)cncc3Cn3cccc(C(F)(F)F)c3=O)c2n1,IC50,[2],4 nM
same,IC50,[3],1.4 nM
Cc1cc(-c2ccnn2C)c2cccc(OCc3c(C)ccnc3CNC(=O)C(C)C)c2n1,IC50,[4],> 5000 nM
same,remaining at 1 µM,[5],13%
same,IC50,[6],3100 nM
same,IC50,[2],5.4 nM
same,IC50,[3],3.8 nM
Cc1cc(-c2ccnn2C)c2cccc(OCc3c(Cl)cncc3COc3ccccn3)c2n1,IC50,[2],140 nM
same,IC50,[3],260 nM
Cc1cc(-c2ccnn2C)c2cccc(OCc3c(C)ccnc3CNC(=O)C3CCCCC3)c2n1,IC50,[4],1600 nM
same,remaining at 1 µM,[5],17%
same,IC50,[6],2500 nM
same,IC50,[2],10 nM
same,IC50,[3],1.8 nM
Cc1cc(-c2nccs2)c2cccc(OCc3c(Cl)cncc3Cl)c2n1,IC50,[2],420 nM
same,IC50,[3],480 nM
Cc1cc(-c2ccnn2C)c2cccc(OCc3c(C)ccnc3Cn3cccc(C(F)(F)F)c3=O)c2n1,IC50,[4],> 5000 nM
same,remaining at 1 µM,[5],45%
same,IC50,[6],> 5000 nM
same,IC50,[2],8.8 nM
same,IC50,[3],0.54 nM
Cc1cc(-c2n[nH]cc2C)c2cccc(OCc3c(Cl)cncc3Cl)c2n1,remaining at 1 µM,[5],19%
same,IC50,[2],110 nM
same,IC50,[3],390 nM
Cc1cc(-c2nscc2C)c2cccc(OCc3c(Cl)cncc3Cl)c2n1,IC50,[2],20 nM
same,IC50,[3],70 nM
Cc1cc(-c2ccnn2C)c2cccc(OCc3c(Cl)cncc3Cn3ccccc3=O)c2n1,IC50,[2],5.1 nM
same,IC50,[3],3.6 nM
Cc1cc(-c2cncn2C)c2cccc(OCc3c(Cl)cncc3Cl)c2n1,IC50,[2],4400 nM
Cc1cc(-c2ncc(C)n2C)c2cccc(OCc3c(Cl)cncc3Cl)c2n1,IC50,[2],200 nM
same,IC50,[3],3400 nM
Cc1cc(-c2nccn2C)c2cccc(OCc3c(Cl)cncc3Cl)c2n1,IC50,[2],90 nM
same,IC50,[3],760 nM
Cc1cc(-c2ccnn2C)c2cccc(OCc3c(Cl)cncc3CCC(N)=O)c2n1,IC50,[2],33 nM
same,IC50,[3],190 nM
CC(=O)OCc1cncc(Cl)c1C(=O)c1cccc2c(-c3ccnn3C)cc(C)nc12,IC50,[2],6 nM
same,IC50,[3],260 nM
Cc1cc(-c2ccnn2C)c2cccc(OCc3c(Cl)cncc3Cl)c2n1,remaining at 1 µM,[5],7%
same,IC50,[2],50 nM
same,IC50,[3],180 nM
Cc1cc(-n2cccn2)c2cccc(OCc3c(Cl)cncc3Cl)c2n1,IC50,[2],32 nM
same,IC50,[3],920 nM
Cc1cc(-c2ccnn2C)c2cccc(OCc3c(Cl)cncc3[S+]([O-])CC(=O)N(C)C)c2n1 (centres undefined),IC50,[2],37 nM
same,IC50,[3],76 nM
Cc1cc(-c2ncnn2C)c2cccc(OCc3c(Cl)cncc3Cl)c2n1,IC50,[2],68 nM
same,IC50,[3],2400 nM
Cc1cc(-c2ncsc2C)c2cccc(OCc3c(Cl)cncc3Cl)c2n1,IC50,[2],64 nM
same,IC50,[3],400 nM
Cc1cc(-c2ncsc2Cl)c2cccc(OCc3c(Cl)cncc3Cl)c2n1,remaining at 1 µM,[5],35%
same,IC50,[2],210 nM
same,IC50,[3],730 nM
Cc1cc(-c2nncn2C)c2cccc(OCc3c(Cl)cncc3Cl)c2n1,IC50,[2],7100 nM
Cc1cc(-c2ccnn2C)c2cccc(OCc3c(Cl)cncc3CNC(=O)N(C)C)c2n1,IC50,[2],6.6 nM
same,IC50,[3],2.8 nM
Cc1cc(-c2scnc2C)c2cccc(OCc3c(Cl)cncc3Cl)c2n1,IC50,[2],110 nM
same,IC50,[3],67 nM
Cc1cc(-c2cn[nH]c2C)c2cccc(OCc3c(Cl)cncc3Cl)c2n1,IC50,[2],3600 nM
same,IC50,[3],6300 nM
Cc1cc(-c2ccnn2C)c2cccc(OCc3c(Cl)cncc3SCC(=O)N(C)C)c2n1,IC50,[2],7.5 nM
same,IC50,[3],24 nM
Cc1cc(C)c2cccc(OCc3c(Cl)ccc(S(=O)(=O)NC4(C(=O)N5CCN(C(=O)[C@@H](N)CCC[N+](C)(C)C)CC5)CCOCC4)c3Cl)c2n1 [FASITIBANT CHLORIDE],IC50,[2],0.05 nM
